b-catenin transl = modulators of beta-catenin nuclear translocation, primary screen, imaging, HeLa cells, immunofluorescence, high-content; hit rate 0.3% among 190,000; nuclear translocation activity, % at 5 µM; AID 1665, 2009;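 active = nuclear translocation activity above 50% at 5 µM, with a well cell count of 50 or more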;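 note: per-cell ratio of nuclear to cytoplasmic median beta-catenin stain intensity; plate controls were DMSO negative control for no effect and GSK-3 inhibitor IX positive control for full effect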
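Read-out: Nuclear/cytoplasmic beta-catenin signal ratio, % activation | Assay system: Human HeLa cell line | Times: 24 h compound exposure at 37°C, 5% CO2 | Signal: Fluorescence imaging of beta-catenin antibody stain plus DAPI | Dosing: 5 µM primary, 0.02–20 µM confirmation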
MT stabilizer = microtubule stabilizers in HeLa cells, primary screen, imaging, high-content imaging; HeLa tubulin immunostaining HCS, 24 h; share of cells brighter than vehicle mean+2SD; hit rate 0.83% among 200,000; % tubulin-high responders, % at 10 µM;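 active = plate Z-score above 3 for both tubulin-high and condensed-nucleus cell shares, with cell loss under 80%, at 10 µM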;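 note: anti alpha tubulin signal scored within the nucleus-defined area of each cell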
BaF3 parental = parental Ba/F3 cell viability inhibition, counter-screen for JAK2V617F inhibitor project, murine pro-B, CellTiter-Glo luminescence | CellTiter-Glo ATP luminescence | inhibition, % at 5.6 µM | hit rate 1.1% among 220,000;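 active = inhibition above a per-campaign cutoff, the mean inhibition of all tested compounds plus 3 SD, cut at about 27% in these data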;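 note: 0% = DMSO wells and 100% = JAK Inhibitor I control wells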
Ba/F3 V617F tox = reduced viability of JAK2V617F-dependent Ba/F3 cells, primary screen, JAK2V617F inhibitor project, cell-based, Ba/F3 EpoR-JAK2V617F, luminescence; ATP luminescence; inhibition, % at 5.6 µM; hit rate 1.1% among 220,000; AID 1446, 2008;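 active = inhibition above the campaign mean plus 3 SD over all tested compounds, cut at about 24% in these data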;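 note: cytokine-independent growth of Ba/F3 cells driven by EpoR plus mutant JAK2; 0% = DMSO-treated cells and 100% = JAK inhibitor I control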
KLF5 inh = KLF5 expression inhibitors, primary screen, DLD-1 cells, luminescence; DLD-1 KLF5 promoter-luciferase reporter; inhibition, % at 5 µM; hit rate 0.23% among 290,000; AID 1700, 2009;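 active = inhibition above a per-plate limit of that plate's mean compound inhibition plus 3 SD, cut at about 60% in these data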;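 note: 0% = DMSO wells and 100% = LY294002 at 200 µM; higher means less KLF5 promoter-driven luciferase light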
IEC-6 tox-1 = cytotoxicity in IEC-6 intestinal epithelial cells, primary screen, cytotoxicity control for KLF5 inhibitor project, cell-based, luminescence; hit rate 0.78% among 290,000; AID 1825, 2009; inhibition, % at 5 µM; IEC-6 cytotoxicity, luminescence viability; in the data active = inhibition above about 22%;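 note: 0% = plate median of test compound wells and 100% = cytotoxic reference compound wells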
KLF5 inh confirm = KLF5 expression inhibitors, confirmation, DLD-1 cells, luminescence. shares compounds with KLF5 inh. DLD-1 KLF5 promoter firefly luciferase reporter. inhibition, % at 4 µM. hit rate 79% among 610;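 active = inhibition above a set limit taken from the earlier primary screen, cut at about 63% in these data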;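 note: 0% = DMSO wells and 100% = LY294002 at 200 µM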
IEC-6 tox-2 = cytotoxicity in rat IEC-6 cells, cytotoxicity control for KLF5 inhibitor project, cell-based, luminescence, triplicate; IEC-6 rat intestinal cells, viability luminescence; AID 1905, 2009; inhibition, % at 4 µM; shares compounds with KLF5 inh; hit rate 56% among 610; in the data active = inhibition above about 23%;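 note: cells exposed to compounds for 48 hours before viability read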
An asterisk follows results filed as active; · = no result given. An excerpt weighted towards active compounds, which were near 2.1% of everything screened.

SMILES	b-catenin transl	MT stabilizer	BaF3 parental	Ba/F3 V617F tox	KLF5 inh	IEC-6 tox-1	KLF5 inh confirm	IEC-6 tox-2
COc1cc(NC(=S)NC(=O)c2cc(C)cc(C)c2)ccc1NC(=O)c1cccs1	-1	1	5	-4	7	0	·	·
O=C(N/N=C/c1cccnc1)c1ccc([N+](=O)[O-])cc1	·	3	1	-3	-13	2	·	·
CC(=NC1CCCC1)c1c(C)[nH]n(-c2nc3ccccc3s2)c1=O	-2	1	6	2	72*	1	26	3
CC1(C)N=C(N)N=C(N)N1c1ccc(OCCCOc2ccccc2)c(Cl)c1	-1	·	102*	97*	77*	82*	73*	66*
C=CCn1c(C)c(/C=C/c2cc[n+](C)cc2)c2ccccc21	·	·	·	·	-5	8	·	·
CN(C)c1ccc(Nc2nc(N)c3ccccc3n2)cc1	·	·	·	·	91*	22	67*	10
CCOc1ccc(Nc2nc(N)c3ccccc3n2)cc1	·	·	·	·	81*	20	56	10
O=C(O)CC/C(=C\c1cc([N+](=O)[O-])ccc1Cl)c1nc2ccccc2s1	0	3	6	0	-47	5	·	·
Cc1ccccc1NCCNc1ccccc1C	·	1	5	1	-10	11	·	·
COc1ccc(NC(=O)CN(C)CC(=O)Nc2ccc(Cl)cc2F)cc1	-1	2	7	-1	-12	2	·	·
CC1CCN(c2ccc(-c3cccc(NC(=O)C(F)(F)F)c3)nn2)CC1	·	·	·	·	84*	14	88*	23*
COc1ccc(-n2cnnc2SCC(=O)Nc2ccccc2F)cc1	·	·	·	·	-37	-3	·	·
COc1ccc(Cl)cc1C(=O)Nc1nc2ccccc2[nH]1	·	·	·	·	80*	20	70*	14
COc1cc(C(=O)N/N=C/c2cc([N+](=O)[O-])cs2)cc(OC)c1OC	29	20*	77*	81*	79*	78*	76*	59*
Nc1c(C(=O)Nc2cccc(C(=O)O)c2)sc2nc3c(cc12)CCCC3	·	·	·	·	84*	0	90*	-8
COc1cc(C(=O)Nc2sc3c(c2C(=O)O)CCC(C)C3)cc(OC)c1OC (configuration not stated)	·	·	·	·	74*	-6	20	5
O=C(O)CSCC(=O)Nc1ccc(C2CCCCC2)cc1	0	2	2	-1	75*	10	77*	7
COc1cccc2c1C(CO)N1C(C#N)C3CC(C(=O)O)C(C1C2)N3C (configuration not stated)	25	·	95*	94*	110*	100*	109*	100*
O=C(CCc1nnc(C2(c3ccc(Cl)cc3)CCC2)o1)N1CCCC1	·	·	·	·	-76	1	·	·
Cc1ccc2c(c1)COc1c3ccc(C(=O)O)cc3nn1-2	·	·	·	·	92*	-4	9	-7
CC(C)Oc1ccccc1C1CC(=O)Nc2cc3c(cc21)OCO3 (configuration not stated)	-2	21*	75*	73*	87*	84*	83*	64*
CC(=O)C1=C(C)NC(SCC(N)=O)=C(C#N)C1CC(C)C (configuration not stated)	-1	5	0	-2	-9	3	·	·
Cc1ccc(C(=O)O/N=C/c2ccc(N(C)C)cc2)cc1	1	2	2	-2	-24	-11	·	·
CCOc1ccc(/C(C)=N/N2C(=O)C(CC(=O)Nc3ccc(OC)cc3[N+](=O)[O-])SC2=Nc2cccc(C)c2C)cc1 (configuration not stated)	3	3	-1	1	-4	-3	·	·
Cc1ccc(Nc2nc(-c3ccc(S(=O)(=O)N4CCCC4)cc3)cs2)cc1C	2	4	0	-1	12	3	·	·
SMILES	b-catenin transl	MT stabilizer	BaF3 parental	Ba/F3 V617F tox	KLF5 inh	IEC-6 tox-1	KLF5 inh confirm	IEC-6 tox-2
Cc1ccccc1OCCN1C(=O)C(=O)c2cccc(C)c21	-3	2	9	2	-23	10	·	·
Cc1csc(NC(=O)c2cc3c(s2)CCCCC3)n1	-1	3	3	-3	72*	0	52	-1
CCOc1cc(CNc2ncn[nH]2)ccc1OCC(=O)NC(C)(C)C	0	3	4	0	-11	-1	·	·
C/C(=N\NC(=O)c1ccccc1NC(=O)c1ccc(Cl)cc1)c1ccncc1	-1	4	21	19	65*	13	107*	67*
O=C(c1ccccc1)c1cc([N+](=O)[O-])ccc1N1CCOCC1	178*	10	74*	71*	74*	80*	72*	58*
CCCOc1ccccc1C1CC(=O)Nc2cc3c(cc21)OCCO3 (configuration not stated)	-1	13*	77*	77*	66*	81*	83*	64*
CCCCCC(=O)Nc1ncc2c(n1)CC(c1cccs1)CC2=O (configuration not stated)	-3	·	5	-4	-15	-3	·	·
O=C(CN1C(=O)c2ccccc2S1(=O)=O)c1ccc2c(c1)OCCO2	0	·	0	4	91*	2	97*	-1
O=C(Nc1ccc(N2CCCCC2)cc1)c1ccccn1	-3	5	19	22	104*	19	100*	12
CC1(C)Cc2c(cnn2-c2ccccc2)C(=O)/C1=N\NC(=O)c1ccccc1O	2	2	6	1	-10	1	·	·
O=C(O)c1ccc(N=Nc2c(O)ccc3ncccc23)cc1	·	·	·	·	87*	8	15	14
Nc1nc(Nc2cccc3ccccc23)nc(C2CCCC2=O)n1 (configuration not stated)	2	10	3	2	0	-2	·	·
Cc1nn(C(C)(C)C)c(C)c1/C=N/OC(=O)Nc1ccc(Cl)cc1	0	·	0	4	98*	-3	105*	-1
COc1cc(/C=C(/C(=O)c2cccs2)c2nc3ccccc3[nH]2)ccc1O	4	13	5	17	-60	10	·	·
O=C(O)c1[nH]c2ccc([N+](=O)[O-])cc2c1-c1ccccc1	0	·	1	-3	5	-1	·	·
C[C@H](NC(=O)c1ccccc1Cl)C(=O)NCCc1ccc(S(N)(=O)=O)cc1	·	·	·	·	-12	3	·	·
COc1cc(C(=O)N/N=C(\C)c2ccccn2)cc(OC)c1OC	·	·	·	·	84*	96*	59	35*
CCOc1ccc(-c2cnc(NCc3cccc4ccccc34)n2CCOC)cc1	·	·	·	·	-16	10	·	·
Cc1ccc(C2=NN(C(=O)CCCC(=O)O)C(c3ccc4c(c3)OCO4)C2)cc1 (configuration not stated)	·	·	·	·	-39	12	·	·
COc1ccc(Cl)cc1NC(=O)CN(C)CC(=O)Nc1ccccc1N1CCOCC1	86*	22*	76*	83*	66*	77*	77*	57*

Compound activity as filed in PubChem.
